Active and inactive are the calls of the source. No cut-off for these calls is given here.

The target of test [1] is T1, Prostaglandin G/H synthase 2 (Homo sapiens, UniProt P35354).
T1 sequence (P35354 whole entry): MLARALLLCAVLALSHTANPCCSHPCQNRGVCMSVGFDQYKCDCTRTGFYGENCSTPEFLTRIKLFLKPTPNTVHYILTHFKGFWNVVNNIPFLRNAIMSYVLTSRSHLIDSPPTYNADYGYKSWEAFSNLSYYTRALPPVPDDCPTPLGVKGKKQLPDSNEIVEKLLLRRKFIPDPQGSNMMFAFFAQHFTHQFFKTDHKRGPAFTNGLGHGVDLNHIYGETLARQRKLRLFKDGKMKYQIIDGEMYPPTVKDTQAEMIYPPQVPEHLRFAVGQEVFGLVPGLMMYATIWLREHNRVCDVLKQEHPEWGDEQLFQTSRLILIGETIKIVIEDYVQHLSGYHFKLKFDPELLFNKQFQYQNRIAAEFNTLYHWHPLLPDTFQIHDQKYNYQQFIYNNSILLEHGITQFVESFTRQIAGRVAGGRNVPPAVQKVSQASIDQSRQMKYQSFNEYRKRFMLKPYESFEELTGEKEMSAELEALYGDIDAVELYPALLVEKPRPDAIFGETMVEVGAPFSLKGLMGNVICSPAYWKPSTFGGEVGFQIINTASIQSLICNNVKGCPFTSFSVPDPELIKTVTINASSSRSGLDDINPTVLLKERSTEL
The test can be described thus: Inhibition of COX2-mediated PGE2 production in LPS-induced human whole blood after 60 mins by radioimmunoassay.

Test [2] concerns the target T2, Prostaglandin G/H synthase 1 (Mus musculus) (UniProt P22437).
T2 sequence (whole entry): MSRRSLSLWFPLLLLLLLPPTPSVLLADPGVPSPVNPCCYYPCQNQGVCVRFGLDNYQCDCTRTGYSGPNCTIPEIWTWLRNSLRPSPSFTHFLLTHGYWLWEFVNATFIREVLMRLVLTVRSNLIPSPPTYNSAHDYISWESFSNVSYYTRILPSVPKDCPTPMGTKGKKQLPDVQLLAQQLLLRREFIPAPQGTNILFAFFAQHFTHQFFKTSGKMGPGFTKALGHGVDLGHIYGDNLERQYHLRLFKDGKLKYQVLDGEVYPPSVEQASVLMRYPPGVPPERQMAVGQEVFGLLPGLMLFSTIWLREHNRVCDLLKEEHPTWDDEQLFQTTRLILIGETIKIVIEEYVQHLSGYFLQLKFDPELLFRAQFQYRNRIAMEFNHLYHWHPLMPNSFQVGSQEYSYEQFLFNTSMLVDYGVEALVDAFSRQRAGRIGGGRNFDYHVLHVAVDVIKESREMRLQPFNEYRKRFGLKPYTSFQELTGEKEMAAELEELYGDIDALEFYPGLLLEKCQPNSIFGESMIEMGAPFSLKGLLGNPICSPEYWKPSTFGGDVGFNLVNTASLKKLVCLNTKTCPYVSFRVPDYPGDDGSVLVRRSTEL
The test can be described thus: Inhibition of COX-1-mediated PGE2 production in arachidonic acid-stimulated mouse J774 cells at 10 uM incubated for 15 mins prior to arachidonic acid-challenge by radioimmunoassay. The class given is cell-based. The gist of the method: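 J774 murine macrophages grown in DMEM with 10% FBS and allowed to adhere for 2 h at 37 °C. Where inhibition exceeded 50%, 0.01–1 μM was also tested. Supernatant PGE2 was measured by RIA as % inhibition versus control, in triplicate wells over three experiments. IC50 came from a sigmoidal variable-slope fit.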

Test [3] has as its system Rattus norvegicus. The test can be described thus: Antiinflammatory activity against carrageenan-induced paw edema in Sprague-Dawley rat assessed as paw weight at 100 mg/kg, po administered 4 hrs post challenge measured after 60 mins (reference value: 31.9+/-3.0 g). The class given is functional. (In general: Carrageenan injected into the paw causes an acute inflammation.)

Test [4] concerns Rattus norvegicus. The test can be described thus: Antiinflammatory activity against carrageenan-induced paw edema in Sprague-Dawley rat assessed as paw weight at 20 mg/kg, po administered 4 hrs post challenge measured after 60 mins (reference value: 32.6+/-2.7 g). The class given is functional.
Test [5] relates to Rattus norvegicus. The test can be described thus: Antiinflammatory activity against carrageenan-induced edema in Sprague-Dawley rat assessed as right hind paw volume at 100 mg/kg, po administered 4 hrs post challenge measured after 60 mins. The class given is functional. The gist of the method: (§1)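 Rats received intraplantar carrageenan. Right hind paw volume was measured 4 h after the carrageenan injection and compared with saline/carrageenan-treated controls. Oral dosing in CMC vehicle; volume recorded at 60 min after treatment.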

Test [6] concerns Rattus norvegicus. The test can be described thus: Antiinflammatory activity against carrageenan-induced paw edema in Sprague-Dawley rat assessed as paw weight at 40 mg/kg, po administered 4 hrs post challenge measured after 60 mins (reference value: 29.8+/-3.1 g). It counts as functional.
Test [7] deals with Rattus norvegicus. The test can be described thus: Antiinflammatory activity against carrageenan-induced paw edema in Sprague-Dawley rat assessed as paw weight at 100 mg/kg, po administered 4 hrs post challenge measured after 30 mins (reference value: 31.9+/-3.0 g). It counts as functional.
Test [8] deals with Rattus norvegicus. The test can be described thus: Antiinflammatory activity against carrageenan-induced paw edema in Sprague-Dawley rat assessed as paw weight at 40 mg/kg, po administered 4 hrs post challenge measured after 30 mins (reference value: 29.8+/-3.1 g). The class given is functional.
Test [9] concerns Rattus norvegicus. The test can be described thus: Antiinflammatory activity against carrageenan-induced paw edema in Sprague-Dawley rat assessed as paw weight at 20 mg/kg, po administered 4 hrs post challenge measured after 30 mins (reference value: 32.6+/-2.7 g). It counts as functional.
For test [10], the system named is Aorta. The test can be described thus: Vasorelaxation activity against KCl-induced contraction in isolated Wistar rat thoracic endothelium-denulated aortic rings. It counts as functional, tissue-based. The essentials:
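Endothelium-denuded thoracic aortic rings from male Wistar rats (250−350 g); denudation confirmed by <10% relaxation to 10 μM ACh. Rings precontracted with 30 mM KCl; compound added at 3-fold increasing concentrations, 1 nM to 10 μM. Isometric tension recorded. Emax given as % of KCl tone; pIC50 derived. Mean ± standard error of 6−10 experiments; repeated with 1 μM ODQ.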

The test system of test [11] is Aorta. The test can be described thus: Vasorelaxation activity against KCl-induced contraction in isolated Wistar rat thoracic endothelium-denulated aortic rings in the presence of guanylate cyclase inhibitor ODQ. The class given is functional, tissue-based. The gist of the method: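 Thoracic aortic rings from male Wistar rats (250–350 g), endothelium removed by rubbing; rings relaxing ≥10% to ACh 10 μM on KCl 30 mM tone were discarded. ODQ 1 μM was incubated, then rings were contracted with KCl 30 mM and given 3-fold increasing concentrations of 1 nM–10 μM.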

The target in test [12] is Prostaglandin G/H synthase 1 (Homo sapiens, UniProt P23219). The test can be described thus: Inhibition of platelet COX1-mediated TXB2 production in LPS-induced human whole blood after 60 mins by radioimmunoassay. It counts as tissue-based.
Sequence of Prostaglandin G/H synthase 1 (Homo sapiens, UniProt P23219) (P23219 whole entry): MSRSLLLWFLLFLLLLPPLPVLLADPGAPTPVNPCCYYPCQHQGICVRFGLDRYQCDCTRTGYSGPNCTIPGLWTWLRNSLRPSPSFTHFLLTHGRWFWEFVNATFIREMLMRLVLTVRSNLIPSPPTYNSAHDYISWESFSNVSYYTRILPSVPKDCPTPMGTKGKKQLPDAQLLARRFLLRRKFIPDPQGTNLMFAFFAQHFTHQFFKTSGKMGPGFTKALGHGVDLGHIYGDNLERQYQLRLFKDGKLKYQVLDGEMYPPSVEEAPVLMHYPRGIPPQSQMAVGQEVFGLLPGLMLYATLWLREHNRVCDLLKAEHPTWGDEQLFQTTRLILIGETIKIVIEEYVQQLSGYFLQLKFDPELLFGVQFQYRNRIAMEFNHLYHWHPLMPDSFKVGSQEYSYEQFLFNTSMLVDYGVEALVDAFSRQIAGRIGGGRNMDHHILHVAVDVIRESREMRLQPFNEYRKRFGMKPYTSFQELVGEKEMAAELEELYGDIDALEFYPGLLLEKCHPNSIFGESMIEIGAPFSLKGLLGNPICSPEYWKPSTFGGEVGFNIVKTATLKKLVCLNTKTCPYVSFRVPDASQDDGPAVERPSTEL
For test [13], the system named is Mus musculus. The test can be described thus: Analgesic activity in Swiss albino mouse abdominal constriction model assessed as reduction in acetic acid-induced writhing response for 10 mins at 40 mg/kg, po administered 30 mins prior to acetic acid-challenge measured after 5 mins relative to vehicle-treated control. The class given is functional, Abdomen. On the set-up: scale not given: the % may be the effect or the level left. The essentials:
(§2)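 Male Swiss albino mice (23−25 g); 0.6% acetic acid (10 mL/kg) injected ip. Stretching movements counted for 10 min, starting 5 min after administration. Oral doses in carboxymethylcellulose (CMC) vehicle, compared with vehicle-treated mice.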

For test [14], the system named is Rattus norvegicus. The test can be described thus: Antiinflammatory activity against carrageenan-induced edema in Sprague-Dawley rat assessed as right hind paw volume at 40 mg/kg, po administered 4 hrs post challenge measured after 60 mins. The class given is functional. The gist of the method:
as §1

The target in test [15] is T3, Prostaglandin G/H synthase 1 (Mus musculus, UniProt P22437).
T3 sequence (P22437 whole entry): T2 sequence (whole entry)
The test can be described thus: Inhibition of COX-1-mediated PGE2 production in arachidonic acid-stimulated mouse J774 cells incubated for 15 mins prior to arachidonic acid-challenge by radioimmunoassay. It counts as cell-based. The gist of the method: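 J774 murine macrophages grown in DMEM with 10% FBS and allowed to adhere for 2 h at 37 °C. Cells were pretreated with compound at 10 μM for 15 min, then given 15 μM arachidonic acid for 30 min at 37 °C. Where inhibition exceeded 50%, 0.01–1 μM was also tested. Supernatant PGE2 was measured by RIA as % inhibition versus control, in triplicate wells over three experiments. IC50 came from a sigmoidal variable-slope fit.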

The test system of another test is J774. The test can be described thus: Selectivity ratio of IC50 for COX1 in mouse J774 cells to IC50 for COX2 in mouse J774 cells. The class given is cell-based. The essentials: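 Ratio of J774 IC50s, COX-1 over COX-2. For COX-1, cells were pretreated with compound for 15 min, then given 15 μM arachidonic acid for 30 min at 37 °C. For COX-2, cells received E. coli LPS 10 μg/mL for 24 h with compound at 0.01–10 μM. PGE2 was measured by RIA in triplicate wells over three experiments. IC50 came from a sigmoidal fit.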

The subject of test [16] is Rattus norvegicus. The test can be described thus: Antiinflammatory activity against carrageenan-induced edema in Sprague-Dawley rat assessed as right hind paw volume at 20 mg/kg, po administered 4 hrs post challenge measured after 60 mins. The class given is functional. The gist of the method:
as §1

Test [17] concerns Rattus norvegicus. The test can be described thus: Antiinflammatory activity against carrageenan-induced paw edema in Sprague-Dawley rat assessed as paw weight at 30 mg/kg, po administered 4 hrs post challenge measured after 120 mins (reference value: 31.8+/-2.5 g). It counts as functional.
The test system of test [18] is Rattus norvegicus. The test can be described thus: Antiinflammatory activity against carrageenan-induced edema in Sprague-Dawley rat assessed as right hind paw volume at 30 mg/kg, po administered 4 hrs post challenge measured after 60 mins. It counts as functional. The gist of the method:
as §1

In test [19] the test system is Rattus norvegicus. The test can be described thus: Antiinflammatory activity against carrageenan-induced paw edema in Sprague-Dawley rat assessed as paw weight at 30 mg/kg, po administered 4 hrs post challenge measured after 60 mins (reference value: 31.8+/-2.5 g). It counts as functional.
Test [20] concerns Rattus norvegicus. The test can be described thus: Analgesic activity in Sprague-Dawley rat assessed as reduction in carrageenan-induced paw hyperalgesia at 30 mg/kg, po administered 4 hrs post challenge measured after 30 mins relative to vehicle-treated control. On the set-up: scale not given: the % may be the effect or the level left.
The subject of test [21] is Mus musculus. The test can be described thus: Analgesic activity in Swiss albino mouse abdominal constriction model assessed as reduction in acetic acid-induced writhing response at 30 mg/kg, po administered 30 mins prior to acetic acid-challenge measured after 5 mins relative to vehicle-treated control. The class given is functional, Abdomen. Also on record: scale not given: the % may be the effect or the level left. The gist of the method: as §2
For orientation: An intraperitoneal irritant provokes the stretching counted in writhing tests.

Test [22] deals with Rattus norvegicus. The test can be described thus: Antiinflammatory activity against carrageenan-induced paw edema in Sprague-Dawley rat assessed as paw weight at 30 mg/kg, po administered 4 hrs post challenge measured after 30 mins (reference value: 31.8+/-2.5 g). It counts as functional.

What is called IC50 is the concentration that gives 50% inhibition. One may read the inhibition as how much of the control response was suppressed. Consider `Cc1c(CC(=O)OCCO[N+](=O)[O-])cc(-c2ccc(S(C)(=O)=O)cc2)n1-c1cccc(F)c1`, for which the IC50 is 3.2 µM in [1], 0.331 µM with Aorta [10], 9.6 µM in test [12] and more than 10 µM in [15]. The same compound returned an inhibition in test [2] of 36%. In addition, the Activity amounted to 36.5 g in the test with Rattus norvegicus [3]; 35.3 g with Rattus norvegicus [4]; 1.88 mL in the test on Rattus norvegicus [5]; 38.7 g in the test with Rattus norvegicus [6]; 57.2 g with Rattus norvegicus [7]; 54.1 g in the test on Rattus norvegicus [8]. The Activity was found to be 40.1 g in the test with Rattus norvegicus [9], 70% with Mus musculus [13], 2.17 mL with Rattus norvegicus [14] and 2.52 mL with Rattus norvegicus [16]. In addition, the outcome in the test on Aorta [11] was inactive. The Ratio IC50 with J774 is more than 526.

As for `Cc1c(CC(=O)OCCO)cc(-c2ccc(S(C)(=O)=O)cc2)n1-c1cccc(F)c1`, the figures for the IC50 in [1], in [12] and in [15] were 1.7 µM, 12.2 µM and more than 10 µM, respectively. The same compound returned an inhibition in [2] of 33%. For the same compound, the Activity in the test on Rattus norvegicus [17] stood at 39.3 g; in the test on Rattus norvegicus [18] it was 2.51 mL; in the test on Rattus norvegicus [19] it was 52.3 g; in the test with Rattus norvegicus [20] it was 80%; in the test with Mus musculus [21] it was 70%; with Rattus norvegicus [22] it was 55.7 g. In addition, the Ratio IC50 with J774 is more than 118.

Values taken from ChEMBL document CHEMBL1938239, “Novel analgesic/anti-inflammatory agents: diarylpyrrole acetic esters endowed with nitric oxide releasing properties” (J Med Chem, 2011).
